Test [1] has as its system MCF7. Kind of test: Effect on Estrogen receptor positive MCF-7 human breast cancer cell proliferation at 1x10E-6M (control = 62.3+/-8.8). Type of test: functional. The method in brief: (§1)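 MCF-7 cells were kept in MEM with 5% charcoal-treated newborn calf serum and phenol red for 2 weeks, then about 2×10^4 cells were plated per well. Compounds in 0.1% DMF were added 2 days later and renewed on day 4; DMF alone served as control. Coulter cell counts were taken on day 5; mean of six dishes ± SD; % T/C.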

The subject of test [2] is MCF7. Kind of test: Effect on Estrogen receptor positive MCF-7 human breast cancer cell proliferation at 5x10E-6M (control = 62.3+/-8.8). Type of test: functional. The method in brief: as §1
Test [3] has as its system MCF7. Kind of test: Effect on [3H]thymidine incorporation into estrogen receptor positive MCF-7 human breast cancer cells at 1x10E-6M (control = 43.4+/-1.8). Format: functional. A digest of the protocol:
(§2)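 MCF-7 cells were grown in MEM with charcoal-treated 5% newborn calf serum and phenol red, then treated with compounds in 0.1% DMF (renewed on day 4) alongside DMF controls. They were labeled 3 days later with 1 µCi [³H]thymidine per well for 2 h, and incorporated radioactivity per dish was measured; mean of six dishes ± SD; % T/C.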
Background: Incorporation of labelled thymidine or its analogues reports DNA synthesis.

The test system of test [4] is MCF7. Kind of test: Effect on [3H]thymidine incorporation into estrogen receptor positive MCF-7 human breast cancer cells at 5x10E-6M (control = 43.4+/-1.8). Format: functional. The method in brief:
(§3)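 MCF-7 cells in improved MEM with glutamine, gentamycin and 5% newborn calf serum, switched to charcoal-treated serum two weeks ahead; phenol red present; 37 °C, 5% CO2. About 2×10^4 cells plated per well; compound in 0.1% DMF added 2 days later, renewed on day 4; labelled 3 days later with 1 μCi [3H]thymidine per well for 2 h; cpm/dish, mean of six dishes ± SD.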

The target in test [5] is T1, Estrogen receptor (Mus musculus) (UniProt O08537+P19785). As to the kind of experiment: Percent inhibition of estrone stimulated uterotrophic effect in mice at 250 ug. Type of test: functional. The method in brief: (§4)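 Immature mice given test compound per animal sc on three consecutive days together with 0.4 μg estrone/animal/day. Killed 24 h after last injection; uteri fixed in Bouin, dried 100 °C 24 h and weighed. Inhibition = 100 − [(W_S,T − W_V)/(W_S − W_V) × 100] using relative uterus weights; 6-10 animals; Wilcoxon-Mann-Whitney U test.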
Target sequence in this assay (P19785 whole entry, looked up, chain 1 of 2): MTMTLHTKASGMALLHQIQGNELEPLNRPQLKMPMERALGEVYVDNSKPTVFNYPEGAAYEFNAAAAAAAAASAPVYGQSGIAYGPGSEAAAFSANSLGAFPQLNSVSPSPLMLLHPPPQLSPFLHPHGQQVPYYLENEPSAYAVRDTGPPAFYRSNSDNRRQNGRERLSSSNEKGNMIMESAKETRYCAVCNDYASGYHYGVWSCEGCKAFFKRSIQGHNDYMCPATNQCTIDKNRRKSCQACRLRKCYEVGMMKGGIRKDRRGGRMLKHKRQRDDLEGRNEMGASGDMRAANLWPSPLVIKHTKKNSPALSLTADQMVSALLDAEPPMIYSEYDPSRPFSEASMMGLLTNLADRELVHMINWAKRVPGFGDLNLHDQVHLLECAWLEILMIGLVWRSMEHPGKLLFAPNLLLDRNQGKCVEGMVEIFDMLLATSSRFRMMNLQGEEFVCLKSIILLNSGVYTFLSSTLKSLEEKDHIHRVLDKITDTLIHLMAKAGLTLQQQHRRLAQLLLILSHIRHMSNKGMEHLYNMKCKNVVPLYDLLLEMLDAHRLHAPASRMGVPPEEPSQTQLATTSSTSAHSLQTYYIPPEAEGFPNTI
Target sequence in this assay (O08537 whole entry, looked up, chain 2 of 2): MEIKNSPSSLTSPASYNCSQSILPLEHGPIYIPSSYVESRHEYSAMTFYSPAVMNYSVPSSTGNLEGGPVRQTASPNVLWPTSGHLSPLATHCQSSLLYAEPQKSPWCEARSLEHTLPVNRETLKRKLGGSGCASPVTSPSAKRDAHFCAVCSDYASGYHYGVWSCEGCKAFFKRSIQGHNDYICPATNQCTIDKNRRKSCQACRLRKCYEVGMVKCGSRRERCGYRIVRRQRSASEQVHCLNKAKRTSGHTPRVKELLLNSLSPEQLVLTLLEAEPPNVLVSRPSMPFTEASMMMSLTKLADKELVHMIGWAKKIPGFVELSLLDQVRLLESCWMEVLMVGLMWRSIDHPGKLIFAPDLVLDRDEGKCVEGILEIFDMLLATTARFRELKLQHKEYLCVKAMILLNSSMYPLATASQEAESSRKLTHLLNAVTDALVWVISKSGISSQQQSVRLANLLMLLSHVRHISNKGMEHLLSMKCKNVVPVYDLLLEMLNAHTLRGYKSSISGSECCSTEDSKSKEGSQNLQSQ

Test [6] relates to MCF7. As to the kind of experiment: Effect on Estrogen receptor positive MCF-7 human breast cancer cell proliferation at 1x10E-6M. Format: functional. The method in brief: as §1
Test [7] deals with MCF7. Kind of test: Effect on Estrogen receptor positive MCF-7 human breast cancer cell proliferation at 5x10E-6M. Type of test: functional. The method in brief:
as §1

Test [8] addresses T1, Estrogen receptor (Mus musculus). Kind of test: Anti-uterotrophic effect in mice as relative uterine weight(mg) at 250 ug. Format: functional. The method in brief: (§5)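 Immature mice received the compound sc per animal on three consecutive days, alone or with 0.4 µg estrone per animal per day. Uteri were taken 24 h after the last injection, Bouin-fixed, dried at 100 °C for 24 h and weighed. Relative uterus weight = dry weight (mg)/body weight (g) × 100; mean of 6-10 animals ± SD; Mann-Whitney U test.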
Target sequence in this assay (P19785 whole entry, looked up, chain 1 of 2): as the sequence (P19785 whole entry, looked up, chain 1 of 2) above
Target sequence in this assay (O08537 whole entry, looked up, chain 2 of 2): as the sequence (O08537 whole entry, looked up, chain 2 of 2) above

For test [9] the target is unchanged. Kind of test: Uterotrophic effect in mice as relative uterine weight(mg) at 25 ug (control = 14.6+/-2.7). Type of test: functional, tissue-based. The method in brief: (§6)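 Immature mice dosed sc per animal on three consecutive days; vehicle controls. Killed and weighed 24 h after last injection; uteri fixed in Bouin solution 2 h, washed with alcoholic LiCl, dried at 100 °C for 24 h. Relative uterus weight = uterine dry weight (mg)/body weight (g) × 100; mean of 6-10 animals ± SD.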
Target sequence in this assay (P19785 whole entry, looked up, chain 1 of 2): as the sequence (P19785 whole entry, looked up, chain 1 of 2) above
Target sequence in this assay (O08537 whole entry, looked up, chain 2 of 2): as the sequence (O08537 whole entry, looked up, chain 2 of 2) above

For test [10] the target is unchanged. Kind of test: Uterotrophic effect in mice as relative uterine weight(mg) at 250 ug (control = 14.6+/-2.7). Format: functional, tissue-based. A digest of the protocol:
as §6
Target sequence in this assay (P19785 whole entry, looked up, chain 1 of 2): as the sequence (P19785 whole entry, looked up, chain 1 of 2) above
Target sequence in this assay (O08537 whole entry, looked up, chain 2 of 2): as the sequence (O08537 whole entry, looked up, chain 2 of 2) above

Test [11] has as its system MCF7. As to the kind of experiment: Effect on [3H]thymidine incorporation into estrogen receptor positive MCF-7 human breast cancer cells at 1x10E-6M. Format: functional. A digest of the protocol: as §2
The subject of test [12] is MCF7. Kind of test: Effect on [3H]thymidine incorporation into estrogen receptor positive MCF-7 human breast cancer cells at 5x10E-6M. Format: functional. A digest of the protocol:
as §3

Test [13] addresses T1, Estrogen receptor (Mus musculus). As to the kind of experiment: Percent inhibition of estrone stimulated uterotrophic effect in mice at 15 ug. Format: functional. A digest of the protocol:
as §4
Target sequence in this assay (O08537 whole entry, looked up): as the sequence (O08537 whole entry, looked up, chain 2 of 2) above
Target sequence in this assay (P19785 whole entry, looked up): as the sequence (P19785 whole entry, looked up, chain 1 of 2) above

For test [14] the target is unchanged. As to the kind of experiment: Percent inhibition of estrone stimulated uterotrophic effect in mice at 150 ug. Type of test: functional. A digest of the protocol: as §4
Target sequence in this assay (O08537 whole entry, looked up): as the sequence (O08537 whole entry, looked up, chain 2 of 2) above
Target sequence in this assay (P19785 whole entry, looked up): as the sequence (P19785 whole entry, looked up, chain 1 of 2) above
Test [15] has the same target. As to the kind of experiment: Anti-uterotrophic effect in mice as relative uterine weight(mg) at 15 ug. Type of test: functional. A digest of the protocol: as §5
Target sequence in this assay (O08537 whole entry, looked up): as the sequence (O08537 whole entry, looked up, chain 2 of 2) above
Target sequence in this assay (P19785 whole entry, looked up): as the sequence (P19785 whole entry, looked up, chain 1 of 2) above
Test [16] has the same target. Kind of test: Anti-uterotrophic effect in mice as relative uterine weight(mg) at 150 ug. Format: functional. A digest of the protocol:
as §5
Target sequence in this assay (O08537 whole entry, looked up): as the sequence (O08537 whole entry, looked up, chain 2 of 2) above
Target sequence in this assay (P19785 whole entry, looked up): as the sequence (P19785 whole entry, looked up, chain 1 of 2) above

The target is the same in test [17]. As to the kind of experiment: Uterotrophic effect in mice as relative uterine weight(mg) at 15 ug (control = 14.6+/-2.7). Format: functional, tissue-based. The method in brief:
as §6
Target sequence in this assay (O08537 whole entry, looked up): as the sequence (O08537 whole entry, looked up, chain 2 of 2) above
Target sequence in this assay (P19785 whole entry, looked up): as the sequence (P19785 whole entry, looked up, chain 1 of 2) above

Test [18] shares this target. As to the kind of experiment: Uterotrophic effect in mice as relative uterine weight(mg) at 150 ug (control = 14.6+/-2.7). Format: functional, tissue-based. A digest of the protocol:
as §6
Target sequence in this assay (O08537 whole entry, looked up): as the sequence (O08537 whole entry, looked up, chain 2 of 2) above
Target sequence in this assay (P19785 whole entry, looked up): as the sequence (P19785 whole entry, looked up, chain 1 of 2) above

Test [19] has as its system MCF7. Kind of test: Effect on [3H]thymidine incorporation into estrogen receptor positive MCF-7 human breast cancer cells at 5x10E-6M (control = 7.7+/-0.8). Type of test: functional. The method in brief: as §3
Test [20] concerns MCF7. As to the kind of experiment: Effect on Estrogen receptor positive MCF-7 human breast cancer cell proliferation at 1x10E-6M (control = 22.3+/-3.3). Type of test: functional. The method in brief:
as §1

In test [21] the test system is MCF7. Kind of test: Effect on Estrogen receptor positive MCF-7 human breast cancer cell proliferation at 5x10E-6M (control = 22.3+/-3.3). Format: functional. A digest of the protocol: as §1
Test [22] has as its system MCF7. As to the kind of experiment: Effect on [3H]thymidine incorporation into estrogen receptor positive MCF-7 human breast cancer cells at 1x10E-6M (control = 7.7+/-0.8). Type of test: functional. The method in brief: as §2
The target in test [23] is T1, Estrogen receptor (Mus musculus). Kind of test: Uterotrophic effect in mice as relative uterine weight(mg) at 250 ug (control = 12.4+/-3.7). Format: functional, tissue-based. The method in brief:
as §6
Target sequence in this assay (P19785 whole entry, looked up, chain 1 of 2): as above
Target sequence in this assay (O08537 whole entry, looked up, chain 2 of 2): as the sequence (O08537 whole entry, looked up, chain 2 of 2) above

For test [24], the species on record is Mus musculus. As to the kind of experiment: Relative tumor weight in treated compared to control mice bearing hormone-dependent transplanted MXT mammary tumors at 10 mg. Format: functional, organism-based.
The species named for test [25] is Mus musculus. Kind of test: Relative tumor weight in treated compared to control mice bearing hormone-dependent transplanted MXT mammary tumors at 20 mg. Format: functional, organism-based.
For test [26], the target named is T1, Estrogen receptor (Mus musculus). Kind of test: Uterotrophic effect in mice as relative uterine weight(mg) at 25 ug (control = 12.4+/-3.7). Type of test: functional, tissue-based. A digest of the protocol: as §6
Target sequence in this assay (P19785 whole entry, looked up, chain 1 of 2): as the sequence (P19785 whole entry, looked up, chain 1 of 2) above
Target sequence in this assay (O08537 whole entry, looked up, chain 2 of 2): as the sequence (O08537 whole entry, looked up, chain 2 of 2) above
Test [27] has the same target. Kind of test: Anti-uterotrophic effect in hormone-dependent transplant MXT bearing mice as relative uterine weight in treated and control mice at 10 mg (control=100+/-30). Format: functional.
Test [28] has the same target. As to the kind of experiment: Anti-uterotrophic effect in hormone-dependent transplant MXT bearing mice as relative uterine weight in treated and control mice at 20 mg (control=100+/-30). Format: functional.
For test [29], the species on record is Mus musculus. Kind of test: Anti-tumor activity in hormone-dependent transplant MXT mammary tumor bearing mice at 10 mg (control=534+/-652). Format: functional, organism-based.
Test [30] is filed under the species Mus musculus. As to the kind of experiment: Anti-tumor activity in hormone-dependent transplant MXT mammary tumor bearing mice at 20 mg (control=534+/-652). Format: functional, organism-based.
Test [31] deals with T1, Estrogen receptor (Mus musculus). Kind of test: Uterotrophic effect in mice as relative uterine weight(mg) at 25 ug (control = […]+/-1.7). Format: functional, tissue-based.
Test [32] shares this target. Kind of test: Uterotrophic effect in mice as relative uterine weight(mg) at 250 ug (control = […]+/-1.7). Format: functional, tissue-based.
Test [33] has the same target. As to the kind of experiment: Anti-uterotrophic effect in hormone-dependent transplant MXT bearing mice as relative uterine weight in treated and control mice at 20 mg (control=100+/-24). Type of test: functional.
The species named for test [34] is Mus musculus. As to the kind of experiment: Anti-tumor activity in hormone-dependent transplant MXT mammary tumor bearing mice at 20 mg (control=388+/-269). Type of test: functional, organism-based.

For orientation: inhibition means the percentage by which the read-out fell short of the control. Read a low inhibition as a weak effect. As usually defined, the T/C is the ratio of treated to control.

For “[5-hydroxy-3-methyl-2-(4-hydroxyphenyl)-1-[omega-[(2-pyridylmethyl)amino]butyl]indole]dichloroplatinum (II) complex”, the Cell no/dish with MCF7 [1] was determined as 554000; in the test with MCF7 [2] it was 489000. Also, the Activity in the test with MCF7 [3] is 38400; with MCF7 [4], 29500. For the same compound, the inhibition in test [5] came to 5%. The T/C with MCF7 [6] was determined as 89%; in the test on MCF7 [7], 79%; in the test with MCF7 [11], 88%; with MCF7 [12] it was 68%. Further, the Relative uterus weight in test [8] was determined as 51.8 mg; in [9], 21.5 mg; in test [10], 14.8 mg.
In the case of `Cc1c(-c2ccc(O)cc2)n(CCCCNCc2ccccn2)c2ccc(O)cc12`, the Cell no/dish with MCF7 [1] was 598000; in the test on MCF7 [2], 452000. Besides, the Activity in the test with MCF7 [3] is recorded as 37800; in the test with MCF7 [4], 33100. For the same compound, the inhibition turned out to be 4% in test [13] and 25% in [14]. Also, the T/C was 96% in the test on MCF7 [6], 73% in the test with MCF7 [7], 87% in the test with MCF7 [11] and 76% with MCF7 [12]. Moreover, the Relative uterus weight in test [15] is 52.2 mg; in [16], 44 mg; in test [17], 22.1 mg; in test [18] it was 15 mg.
“[5-hydroxy-3-methyl-2-(4-hydroxyphenyl)-1-[omega-[(2-pyridylmethyl)amino]hexyl]indole]dichloroplatinum (II) complex”: the Activity in the test on MCF7 [19] is 900; in the test on MCF7 [22], 1400. In addition, the Cell no/dish with MCF7 [20] turned out to be 116000; with MCF7 [21], 124000. Further, the Relative uterus weight worked out at 22.5 mg in test [23], 20.2 mg in test [26] and 56.3 mg in test [8]. For the same compound, the T/C with MCF7 [6] was determined as 52%; with MCF7 [7] it was 56%; in the test filed under Mus musculus [24] it was 36%; in the test listed under Mus musculus [25] it was 22%; in [27], 92%; in test [28] it was 113%. Also, the T/C in the test with MCF7 [11] stood at 18%; in the test with MCF7 [12] it was 12%. Besides, the Tumor weight in the test filed under Mus musculus [29] was found to be 195 mg; in the test filed under Mus musculus [30], 121 mg.
As to “[5-hydroxy-3-methyl-2-(4-hydroxyphenyl)-1-[omega-[(2-pyridylmethyl(1-ethyl))amino]hexyl]indole]dichloroplatinum (II) complex”, the Relative uterus weight is 20.2 mg in [31], 35.7 mg in test [32] and 48 mg in [8]. In addition, the results for the T/C (in the test listed under Mus musculus [25]; in [33]) were 21% and 104%, respectively. Further, the Tumor weight in the test listed under Mus musculus [34] turned out to be 80 mg.

Source of the values: ChEMBL document CHEMBL1125823, “2-Phenylindole-linked [2-(aminoalkyl)pyridine]dichloroplatinum(II): complexes with a selective action on estrogen receptor positive mammary tumors” (1991).
